Screening data (PubChem)
The list is not random: actives were taken first. Their share in the collection is about 9.6%.
Lmaj promast – Leishmania major promastigote growth inhibition; 200,000 tested, 9% active; Leishmania major promastigotes, resazurin fluorescence viability; AID 1063; inhibition, % at 10 µM; in the data active = inhibition above about 50%;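 note: promastigotes grown with compound for 44 hours at 28 °C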
APP 5UTR inh – APP translation inhibition. SH-SY5Y APP 5'UTR-luciferase reporter, luminescence. inhibition, % at 2 µM. 190,000 tested, 0.82% active. AID 1285;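 active = inhibition above a set limit, derived from the sample mean plus 3 SD, cut at about 45% in these data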
MT stabilizer – microtubule stabilization, imaging screen | HeLa tubulin immunostaining HCS, 24 h; share of cells brighter than vehicle mean+2SD | % tubulin-high responders, % at 10 µM | 200,000 tested, 0.83% active;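 active = plate Z-score above 3 for both tubulin-high and condensed-nucleus cell shares, with cell loss under 80%, at 10 µM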;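 note: anti alpha tubulin signal scored within the nucleus-defined area of each cell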
Ba/F3 V617F tox – lowers viability of Ba/F3 cells expressing EpoR and JAK2V617F; 220,000 tested, 1.1% active; ATP luminescence; inhibition, % at 5.6 µM;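 active = inhibition above the campaign mean plus 3 SD over all tested compounds, cut at about 24% in these data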;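 note: cytokine-independent growth of Ba/F3 cells driven by EpoR plus mutant JAK2; 0% = DMSO-treated cells and 100% = JAK inhibitor I control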
bCat nuc transl – beta-catenin nuclear translocation modulation. nuclear translocation activity, % at 5 µM. HeLa beta-catenin nuclear translocation, immunofluorescence imaging. 190,000 tested, 0.3% active;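 active = nuclear translocation activity above 50% at 5 µM, with a well cell count of 50 or more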;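 note: per-cell ratio of nuclear to cytoplasmic median beta-catenin stain intensity; plate controls were DMSO negative control for no effect and GSK-3 inhibitor IX positive control for full effect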
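System: HeLa cells, endogenous beta-catenin; compound dosing: 5 µM primary single dose, 0.1% DMSO, 0.02–20 µM confirmation series; incubation: 24 h compound exposure at 37°C, 5% CO2; signal: beta-catenin immunofluorescence imaging with DAPI; evaluation: % activation, nuclear-to-cytoplasmic median beta-catenin signal ratio per cell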
BaF3 tox – parental Ba/F3 viability inhibition as JAK2V617F counter-screen; CellTiter-Glo ATP luminescence; AID 1486; 220,000 tested, 1.1% active; inhibition, % at 5.6 µM;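 active = inhibition above a per-campaign cutoff, the mean inhibition of all tested compounds plus 3 SD, cut at about 27% in these data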;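 note: 0% = DMSO wells and 100% = JAK Inhibitor I control wells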
Active calls of the source: *; x = no result shown.

SMILES | Lmaj promast | APP 5UTR inh | MT stabilizer | Ba/F3 V617F tox | bCat nuc transl | BaF3 tox
Oc1ccc2ccccc2c1/C=N/n1cnnc1 | -12 | 11 | 7 | -2 | 0 | 4
COC(=O)C1=C(O)C(C(=O)OC)C(c2ccc(C)cc2)C(C#N)(C#N)C1c1ccc(C)cc1 (centres undefined) | 61* | -8 | 2 | -1 | -2 | 3
COc1ccc(N2CCN(C(CNC(=O)C(=O)NCCC3=CCCCC3)c3ccco3)CC2)cc1 (centres undefined) | 86* | 18 | 2 | -4 | -3 | 1
O=C(O)CCCN1C(=O)c2ccc(Oc3cccc([N+](=O)[O-])c3)cc2C1=O | -3 | 0 | 2 | -2 | -4 | 0
Cc1ccc(S(=O)(=O)/C(=C/Cl)NC(=O)c2ccccc2)cc1 | 99* | 22 | 1 | 13 | 0 | 0
CCCCN1CC(C(=O)NC2CCCCC2)CC1=O (centres undefined) | -3 | -6 | 3 | -5 | -2 | -1
CN(CC(=O)c1c(N)n(C)c(=O)n(C)c1=O)c1ccccc1 | -5 | -12 | 1 | 1 | 0 | 6
CCOC(=O)c1ccc(N2CCOCC2)c(NC(=O)COCC(=O)O)c1 | x | x | x | 1 | 2 | 0
Cc1ccc(NC(=O)CNC(=O)OCc2ccccc2)cc1C | 0 | -10 | 2 | 1 | -1 | -2
CC(=O)Nc1ccccc1N(CC(O)Cn1c2ccccc2c2ccccc21)S(=O)(=O)c1ccc(C)cc1 (centres undefined) | 64* | -12 | 13 | 6 | 2 | 12
NS(=O)(=O)c1ccc(NC(=S)NCC2CCCO2)cc1 (centres undefined) | 55* | 2 | 2 | -3 | x | -2
Cc1cc(Cl)ccc1NC(=S)N(CCCN1CCOCC1)Cc1cccs1 | 21 | x | 3 | 1 | -1 | 7
COc1ccc(N(CC(=O)Nc2ccccc2C(=O)NCCc2ccccc2)S(C)(=O)=O)cc1OC | 90* | 44 | 2 | -1 | -1 | 3
O=c1oc2ccccc2c(O)c1/C=C1\C=Nc2ccccc21 | 100* | -4 | 3 | -4 | x | 2
COC(=O)[C@@]1(Cc2ccc(OC)cc2)[C@H]2c3cc(C(=O)N4CCCC4)n(CCO)c3C[C@H]2CN1C(=O)c1ccccc1 | 0 | 8 | 4 | 0 | 5 | 7
COc1cc(O)oc1C=Nc1ccc(C(F)(F)F)cc1 | 8 | 2 | 1 | -1 | -1 | 7
CCN1CCCC1Cn1cnc2c([nH]c3ccc(C)cc32)c1=O (centres undefined) | 52* | -15 | 5 | 4 | x | 4
C=CCSc1nc(N)c(C(=O)Nc2ccccc2C)cc1C(N)=O | 3 | -6 | 3 | -1 | x | 2
Cc1ccc(/C=C/C2=Cc3c(sc(NC(=O)CSc4n[nH]c(N)n4)c3C#N)C(C)(C)C2)o1 | 0 | -2 | 3 | 0 | 3 | 4
CC1CC(C)CN(C(=O)/C=C/c2ccc([N+](=O)[O-])s2)C1 (centres undefined) | 98* | 5 | 3 | 2 | 5 | -4
COc1ccc(N2CCN(C(=O)C3(C)CC3(Cl)Cl)CC2)cc1 (centres undefined) | -6 | -12 | 2 | 0 | -5 | 8
COC(=O)C1CCN(CC(=O)Nc2ccccc2Sc2ccccc2)CC1 | 52* | -4 | 5 | -1 | 0 | 1
CC(C)CCN1CCN(Cc2cccc(-n3cccn3)c2)CC1CCO (centres undefined) | 83* | 6 | 2 | 2 | 0 | 3
CC1CCN(CCOCCOc2ccccc2Br)CC1 | 82* | -3 | 2 | 3 | -3 | 9
NNC(=O)CCN(Cc1ccco1)S(=O)(=O)c1ccc(Cl)cc1 | x | x | x | 0 | -1 | 2
SMILES | Lmaj promast | APP 5UTR inh | MT stabilizer | Ba/F3 V617F tox | bCat nuc transl | BaF3 tox
Clc1ccc(CCNc2ncnc3nc[nH]c23)cc1 | -2 | 2 | 5 | -1 | -2 | 10
Cc1ccc(-c2csc(NC(=O)c3cc([N+](=O)[O-])ccc3N3CCOCC3)n2)cc1 | 5 | -8 | 7 | -1 | 1 | 6
COc1cc(C2C(C#N)=C(N)Oc3cc(N)ccc32)cc(OC)c1OC (centres undefined) | -5 | 95* | 18* | -4 | 71* | 3
CCOc1ncccc1C(=O)NCc1cccc(OC)c1 | 40 | 9 | 3 | -5 | -3 | 2
CN(CC(=O)Nc1ccc(Cl)c(Cl)c1)Cc1nnc(-c2ccc(F)cc2)o1 | -1 | -19 | 3 | 12 | 0 | 7
CC1(NC(=O)NCc2ccco2)CCS(=O)(=O)C1 (centres undefined) | -8 | 2 | 3 | -3 | 0 | 4
O=C(c1cn(-c2ccccc2)nc1-c1ccc(F)cc1)N1CCOCC1 | -7 | 5 | 2 | 0 | -2 | 9
CC1(C)CC(=O)C2=C(C1)Nc1cc3c(cc1C2c1ccc2c(c1)OCO2)OCO3 (centres undefined) | 99* | -8 | 4 | -3 | x | 1
CCOc1ccccc1NC(=O)C(OC(=O)c1cc(C)oc1C)c1ccccc1 (centres undefined) | 85* | -2 | 2 | -2 | x | 2
O=C(NNC(=S)Nc1ccc(F)cc1)c1ccccc1OC(F)F | 13 | 12 | 2 | -1 | 0 | 5
O=C(NCC1CCCO1)C(c1ccc(F)cc1)N(Cc1ccc(F)cc1)C(=O)Cn1nnc(-c2cccs2)n1 (centres undefined) | 3 | -10 | 3 | -1 | 6 | 3
C/C(=N\NC(=S)NC1CCCCC1)c1cccc(C(F)(F)F)c1 | x | x | x | 0 | 2 | 1
Cc1nc2ccc(NC(=O)c3cc(S(=O)(=O)N(C)c4ccccc4)ccc3Cl)cc2s1 | -6 | 11 | 2 | 43* | -1 | 49*
O=c1[nH]c(=O)n(Cc2ccccc2)c2c1CCC2 | 3 | -3 | 2 | -3 | 1 | -1
O=C(NCCc1c[nH]c2ccccc12)c1cc2sccc2n1Cc1ccccc1 | 100* | -6 | 4 | 0 | -5 | 7
O=c1c(Cl)c(NCCCO)cnn1-c1nc2ccccc2[nH]1 | 5 | -2 | 3 | 34* | 0 | 63*
O=S1(=O)CCN(OCc2ccc(Cl)cc2)CC1 | -5 | 12 | 2 | 3 | 0 | 5
Cc1sc2nc(CSc3ccccc3)nc(N3CCN(C)CC3)c2c1C | 98* | -3 | 2 | 0 | -1 | 4
CC1=C(C(=O)OCCOC(C)C)C(c2cccnc2)C2=C(CCCC2=O)N1 (centres undefined) | 23 | 0 | 2 | 1 | -4 | 7
Cc1ccc(-n2c(-c3ccc(Cl)cc3)c[n+]3c2CCC3)cc1 | x | x | x | 69* | 1 | 65*
O=C1C(Nc2ccccc2)=C(N2CCCCC2)C(=O)c2ccccc21 | 97* | -10 | 1 | 98* | 0 | 102*
CCN(CC)CC#CCC(OC)(c1ccccc1)c1ccccc1 | 55* | -8 | 3 | 5 | 1 | 1
COCCCNCCOc1ccc(C)cc1[N+](=O)[O-] | 90* | -11 | 3 | -1 | 5 | 12
